Experimental data: ChEMBL document CHEMBL2311271 (Eur J Med Chem, 2013)

Legend:
786-0 = experiment: Cytotoxicity against human 786-0 cells by MTT assay; format: functional, cell-based
Procedure, shortened: (§1)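 Cells grown in RPMI-1640 with 10% fetal calf serum plus penicillin and streptomycin, 37 °C, 5% CO₂. Compounds in DMSO, final ≤2% (v/v), tested in 96-well cultures with MTT staining. IC₅₀ = concentration cutting optical density 50% versus untreated cells; three replicate wells per point; mean of three independent determinations.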

[1] = Antitumor activity against mouse Sarcoma 180 cells xenografted in mouse assessed as tumor inhibition at 1 mg/kg, ip qd for 7 days measured every 3 days for 21 days; format: functional; conditions: Sarcoma-180, ip, route intraperitoneal
769-P = experiment: Cytotoxicity against human 769-P cells by MTT assay; format: functional, cell-based; procedure, shortened: as §1
U-251 = experiment: Cytotoxicity against human U251 cells by MTT assay; format: functional, cell-based; procedure, shortened: as §1
HT-29 = experiment: Cytotoxicity against human HT-29 cells by MTT assay; format: functional, cell-based; procedure, shortened: as §1
A549 = experiment: Cytotoxicity against human A549 cells by MTT assay; format: functional, cell-based; procedure, shortened: as §1
CWR22R = experiment: Cytotoxicity against human 22Rv1 cells by MTT assay; format: functional, cell-based; procedure, shortened: as §1
[2] = system: Lewis lung carcinoma cell line; experiment: Antitumor activity against mouse LLC cells xenografted in mouse assessed as tumor inhibition at 1 mg/kg, ip qd for 7 days measured every 3 days for 21 days; format: functional; conditions: route intraperitoneal
[3] = Cytotoxicity against human Blu-87 cells by MTT assay; format: functional, cell-based; procedure, shortened: as §1
A-375 = experiment: Cytotoxicity against human A375 cells by MTT assay; format: functional, cell-based; procedure, shortened: as §1
SCaBER = experiment: Cytotoxicity against human SCaBER cells by MTT assay; format: functional, cell-based; procedure, shortened: as §1
OS-RC-2 = experiment: Cytotoxicity against human OS-RC2 cells by MTT assay; format: functional, cell-based; procedure, shortened: as §1
KB = experiment: Cytotoxicity against human KB cells by MTT assay; format: functional, cell-based; procedure, shortened: as §1
[4] = Acute toxicity in ip dosed C57BL/6 mouse measured up to 14 days; format: organism-based; conditions: in vivo
Procedure, shortened: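 Healthy C57BL/6 mice (9–12 weeks, 18–22 g), fasted overnight, 10 per group (5 male, 5 female). Single i.p. dose, 1.0 to 500 mg/kg in 0.5% CMC-Na. Watched continuously for 2 h, intermittently over 24 h, then occasionally to day 14 for behaviour, deaths and delayed effects. Heart, liver and kidneys inspected at necropsy. LD50 derived graphically.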

Mus musculus = experiment: Neurotoxicity in ip dosed C57BL/6 mouse assessed as tremble, twitch, jumping and supination response; format: toxicity, organism-based; conditions: in vivo
Procedure, shortened: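 C57BL/6 mice (9–12 weeks, 18–22 g), fasted overnight with water, dosed i.p. with 1.0–500 mg/kg in 0.5% CMC-Na; 10 per group (5 male, 5 female). Watched continuously 2 h for tremor, twitch, jumping, supination and other behavior, then intermittently to 24 h and occasionally to 14 days; killed day 14, with heart, liver and kidneys inspected.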

Bel-7402 = experiment: Cytotoxicity against human Bel7402 cells by MTT assay; format: functional, cell-based; procedure, shortened: as §1
BGC-823 = experiment: Cytotoxicity against human BGC823 cells by MTT assay; format: functional, cell-based; procedure, shortened: as §1
[5] = Antitumor activity against mouse Sarcoma 180 cells xenografted in mouse assessed as tumor inhibition at 20 mg/kg, ip qd for 7 days measured every 3 days for 21 days; format: functional; conditions: Sarcoma-180, ip, route intraperitoneal
HeLa = experiment: Cytotoxicity against human HeLa cells by MTT assay; format: functional, cell-based; procedure, shortened: as §1
HepG2 = experiment: Cytotoxicity against human HepG2 cells by MTT assay; format: functional, cell-based; procedure, shortened: as §1
MCF7 = experiment: Cytotoxicity against human MCF7 cells by MTT assay; format: functional, cell-based; procedure, shortened: as §1
[6] = system: Lewis lung carcinoma cell line; experiment: Antitumor activity against mouse LLC cells xenografted in mouse assessed as tumor inhibition at 20 mg/kg, ip qd for 7 days measured every 3 days for 21 days; format: functional; conditions: route intraperitoneal
[7] = Antitumor activity against mouse Sarcoma 180 cells xenografted in mouse assessed as tumor inhibition at 3 mg/kg, ip qd for 7 days measured every 3 days for 21 days; format: functional; conditions: Sarcoma-180, ip, route intraperitoneal
[8] = system: Lewis lung carcinoma cell line; experiment: Antitumor activity against mouse LLC cells xenografted in mouse assessed as tumor inhibition at 3 mg/kg, ip qd for 7 days measured every 3 days for 21 days; format: functional; conditions: route intraperitoneal
[9] = system: Lewis lung carcinoma cell line; experiment: Antitumor activity against mouse LLC cells xenografted in mouse assessed as tumor inhibition at 1.2 mg/kg, ip qd for 7 days measured every 3 days for 21 days; format: functional; conditions: route intraperitoneal
[10] = Antitumor activity against mouse Sarcoma 180 cells xenografted in mouse assessed as tumor inhibition at 1.2 mg/kg, ip qd for 7 days measured every 3 days for 21 days; format: functional; conditions: Sarcoma-180, ip, route intraperitoneal
[11] = Antitumor activity against mouse Sarcoma 180 cells xenografted in mouse assessed as tumor inhibition at 0.63 mg/kg, ip qd for 7 days measured every 3 days for 21 days; format: functional; conditions: Sarcoma-180, ip, route intraperitoneal
[12] = system: Lewis lung carcinoma cell line; experiment: Antitumor activity against mouse LLC cells xenografted in mouse assessed as tumor inhibition at 0.63 mg/kg, ip qd for 7 days measured every 3 days for 21 days; format: functional; conditions: route intraperitoneal
[13] = system: Lewis lung carcinoma cell line; experiment: Antitumor activity against mouse LLC cells xenografted in mouse assessed as tumor inhibition at 30 mg/kg, ip qd for 7 days measured every 3 days for 21 days; conditions: read-out: INH
[14] = Antitumor activity against mouse Sarcoma 180 cells xenografted in mouse assessed as tumor inhibition at 30 mg/kg, ip qd for 7 days measured every 3 days for 21 days; conditions: Sarcoma-180, ip, read-out: INH
[15] = system: Lewis lung carcinoma cell line; experiment: Antitumor activity against mouse LLC cells xenografted in mouse assessed as tumor inhibition at 7.5 mg/kg, ip qd for 7 days measured every 3 days for 21 days; format: functional; conditions: route intraperitoneal
Procedure, shortened: (§2)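 Tumour cells passaged in mice for 7 days, then harvested. Viable cells (2 × 10⁶/mouse) injected s.c. into the armpit. Starting 24 h later, compound given i.p. once daily for 7 days, 10 female mice per group. Mice killed on day 21 after inoculation and tumours excised and weighed. Inhibition = (C − T)/C × 100, using mean tumour weights of treated (T) and negative control (C) groups.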

[16] = Antitumor activity against mouse Sarcoma 180 cells xenografted in mouse assessed as tumor inhibition at 7.5 mg/kg, ip qd for 7 days measured every 3 days for 21 days; format: functional; conditions: Sarcoma-180, ip, route intraperitoneal; procedure, shortened: as §2

## Cc1c2c(cc[n+]1Cc1ccccc1)c1ccc(OCc3ccccc3)cc1n2CC(C)C.[Br-]
786-0
  IC50: < 1500 nM
[1]
  inhibition in vivo at 1 mg/kg: 52.6%
769-P
  IC50: 2400 nM
U-251
  IC50: < 1500 nM
HT-29
  IC50: 3400 nM
A549
  IC50: 3500 nM
CWR22R
  IC50: < 1500 nM
[2]
  inhibition in vivo at 1 mg/kg: 23.7%
[3]
  IC50: 6900 nM
A-375
  IC50: 3300 nM
SCaBER
  IC50: 4600 nM
OS-RC-2
  IC50: 4600 nM
KB
  IC50: < 1500 nM
[4]
  LD50 at 336 h: 5 mg/kg
Mus musculus
  Activity: Non-toxic

## CCC(CC)Oc1ccc2c3ccnc(C)c3n(CCCc3ccccc3)c2c1
Bel-7402
  IC50: 34300 nM
BGC-823
  IC50: 18300 nM
[5]
  inhibition in vivo at 20 mg/kg: 30.1%
HeLa
  IC50: 70100 nM
HepG2
  IC50: 7300 nM
MCF7
  IC50: 41900 nM
[6]
  inhibition in vivo at 20 mg/kg: 27.1%
[4]
  LD50 at 336 h: 100 mg/kg
Mus musculus
  Activity: Non-toxic

## CCn1c2cc(OCCCc3ccccc3)ccc2c2cc[n+](Cc3ccccc3)c(C)c21.[Br-]
786-0
  IC50: 1500 nM
Bel-7402
  IC50: 2400 nM
769-P
  IC50: 5000 nM
BGC-823
  IC50: 7600 nM
U-251
  IC50: 10500 nM
[7]
  inhibition in vivo at 3 mg/kg: 53.1%
HT-29
  IC50: 4200 nM
A549
  IC50: 2300 nM
HeLa
  IC50: 2200 nM
[3]
  IC50: 17300 nM
HepG2
  IC50: 7600 nM
A-375
  IC50: 2400 nM
[8]
  inhibition in vivo at 3 mg/kg: 27.2%
MCF7
  IC50: 2800 nM
SCaBER
  IC50: 16200 nM
OS-RC-2
  IC50: 2200 nM
KB
  IC50: < 1500 nM
[4]
  LD50 at 336 h: 15 mg/kg
Mus musculus
  Activity: Non-toxic

## CCC(CC)Oc1ccc2c3cc[n+](Cc4ccccc4)c(C)c3n(CCCc3ccccc3)c2c1.[Br-]
786-0
  IC50: < 1500 nM
Bel-7402
  IC50: 810 nM
769-P
  IC50: < 1500 nM
BGC-823
  IC50: 2500 nM
U-251
  IC50: 2100 nM
HT-29
  IC50: 2000 nM
A549
  IC50: 2000 nM
HeLa
  IC50: 1500 nM
CWR22R
  IC50: < 1500 nM
[3]
  IC50: 2100 nM
HepG2
  IC50: 3100 nM
A-375
  IC50: < 1500 nM
MCF7
  IC50: 1800 nM
SCaBER
  IC50: 4400 nM
[9]
  inhibition in vivo at 1.2 mg/kg: 28%
[10]
  inhibition in vivo at 1.2 mg/kg: 41.5%
OS-RC-2
  IC50: 2500 nM
KB
  IC50: < 1500 nM
[4]
  LD50 at 336 h: 6.25 mg/kg
Mus musculus
  Activity: Non-toxic

## Cc1c2c(cc[n+]1Cc1ccccc1)c1ccc(OCCCc3ccccc3)cc1n2CCCc1ccccc1.[Br-]
[11]
  inhibition in vivo at 0.63 mg/kg: 46.1%
786-0
  IC50: 2200 nM
Bel-7402
  IC50: 2000 nM
769-P
  IC50: 2900 nM
BGC-823
  IC50: 2500 nM
[12]
  inhibition in vivo at 0.63 mg/kg: 33.7%
U-251
  IC50: 740 nM
HT-29
  IC50: 2000 nM
A549
  IC50: 3300 nM
HeLa
  IC50: 3100 nM
CWR22R
  IC50: 2300 nM
[3]
  IC50: 1500 nM
HepG2
  IC50: 3800 nM
A-375
  IC50: < 1500 nM
MCF7
  IC50: 6600 nM
SCaBER
  IC50: 7700 nM
OS-RC-2
  IC50: 3100 nM
KB
  IC50: < 1500 nM
[4]
  LD50 at 336 h: 3.75 mg/kg
Mus musculus
  Activity: Non-toxic

## O=P1(N(CCCl)CCCl)NCCCO1 (centres undefined) [CYCLOPHOSPHAMIDE ANHYDROUS]
[13]
  inhibition in vivo at 30 mg/kg: 85.6%
[14]
  inhibition in vivo at 30 mg/kg: 88.7%
Mus musculus
  Activity: Non-toxic

## COc1ccc2c(c1)[nH]c1c(C)nccc12 [HARMINE]
[15]
  inhibition in vivo at 7.5 mg/kg: 33.7%
[16]
  inhibition in vivo at 7.5 mg/kg: 30.8%
Mus musculus
  Activity: Toxic
